Compound activity: PubChem, Broad Institute
CaV13 FRET inh – Disruptors of the CACNA1D IQ motif to Ca2+-dependent inactivation inhibitor domain association, primary screening, Förster resonance energy transfer in intact living … | HEK cells, CFP/YFP FRET ICDI-IQ, plate reader, 10 min; percent FRET-ratio fall versus neutral wells | inhibition, % at 12.3 µM | 340,000 tested, 0.098% active;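 active = mean replicate inhibition of at least 30% and at least 1% of replicates passing that level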
SIRT5 inh – SIRT5 desuccinylase inhibitors, primary screen, biochemical, fluorescence imaging, single point, set 5; AID 652115, 2013; NAD-dependent protein deacylase sirtuin-5, mitochondrial (Homo sapiens), Q9NXA8; Purified SirT5, succinyl-peptide AMC, trypsin-coupled fluorescence; 330,000 tested, 1.1% active; inhibition, % at 15 µM; in the data active = inhibition above about 15%
MLL AF4-AF9 inh – inhibitors of AF4 peptide binding to AF9, primary screen, biochemical, AlphaScreen, biotin-AF4 peptide, FLAG-AF9, single point; 350,000 tested, 0.47% active; Protein AF-9 (Homo sapiens), P42568; inhibition, % at 10 µM;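 active = every replicate reaching a set inhibition limit, whatever the replicate mean, cut at about 25% in these data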
Target sequence (P42568 whole entry, looked up): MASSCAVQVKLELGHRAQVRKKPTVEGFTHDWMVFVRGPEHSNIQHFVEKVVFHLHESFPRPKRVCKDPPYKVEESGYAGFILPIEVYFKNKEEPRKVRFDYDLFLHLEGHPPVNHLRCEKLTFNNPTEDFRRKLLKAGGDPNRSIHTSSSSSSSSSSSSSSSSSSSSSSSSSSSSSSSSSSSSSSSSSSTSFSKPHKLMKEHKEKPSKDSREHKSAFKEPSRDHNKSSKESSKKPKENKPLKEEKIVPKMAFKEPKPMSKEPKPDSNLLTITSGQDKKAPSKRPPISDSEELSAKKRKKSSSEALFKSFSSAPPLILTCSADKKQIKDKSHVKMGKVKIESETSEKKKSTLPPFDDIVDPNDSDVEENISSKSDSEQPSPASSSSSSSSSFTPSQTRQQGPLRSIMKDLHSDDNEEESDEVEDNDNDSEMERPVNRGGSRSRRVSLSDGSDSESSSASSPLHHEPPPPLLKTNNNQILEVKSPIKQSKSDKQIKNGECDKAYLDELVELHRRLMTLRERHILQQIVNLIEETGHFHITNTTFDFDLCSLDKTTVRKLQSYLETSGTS
DENV2 CPE – inhibitors of DENV2 cytopathic effect, primary screen, cell-based, plate reader, single concentration; DENV2-infected cells, cytopathic effect rescue; CPE inhibition, % at 9.99 µM; 350,000 tested, 1.7% active; AID 651640, 2012; in the data active = CPE inhibition above about 20%, passing the limit was not always enough; tested in BHK-21 cells
S100A4 inh HTS – inhibitors of S100A4-myosin IIA peptide binding, primary screen, biochemical, fluorescence polarization, TAMRA-MyoIIA peptide. Protein S100-A4 (Homo sapiens), P26447. inhibition, % at 10.7 µM. 360,000 tested, 0.14% active. AID 652163, 2013;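 active = mean inhibition of at least 70% across replicates, with every replicate also reaching that level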
Target sequence (P26447 whole entry, looked up): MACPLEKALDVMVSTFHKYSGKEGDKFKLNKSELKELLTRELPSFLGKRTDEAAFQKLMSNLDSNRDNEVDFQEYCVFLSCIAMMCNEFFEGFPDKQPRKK
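incubation = readout 5 min after mixing, signal stable up to 60 min | system = S100A4 monomer protein | buffer or medium = HEPES pH 7.2 with CaCl2, KCl, NaCl, DTT, Triton | benchmarks = neutral control DMSO, positive control TFP | also added = fluorescent myosin IIA peptide, 5 nM | compound dosing = one concentration per compound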
Large screens that a line does not name were inactive; ! = not confirmed by another sample. Hits are enriched below; roughly 2.7% of the tested compounds scored in any of these assays.

Cc1cccn2c(=O)c3cc(C#N)c(=N)n(Cc4cccnc4)c3nc12	none (no result: SIRT5 inh, MLL AF4-AF9 inh, DENV2 CPE, S100A4 inh HTS)
C[C@@H]1CN([C@@H](C)CO)C(=O)CCCn2nncc2CO[C@H]1CN(C)Cc1cccc2c1OCCCO2	DENV2 CPE 45!
COc1ccc(C#Cc2ccc([C@H]3[C@@H](CO)N4CCCCN(Cc5ccccc5F)C[C@H]34)cc2)cc1	MLL AF4-AF9 inh 29 (no result: CaV13 FRET inh)
CCOC(=O)C(=CNc1ccc(Cl)cn1)C(=O)OCC	DENV2 CPE 67 (no result: SIRT5 inh)
CCCNC(=O)Nc1ccc2c(c1)C(=O)N(C)[C@H]1CC[C@@H](CC(=O)OC)O[C@@H]1CO2	DENV2 CPE inconclusive (no result: CaV13 FRET inh)
CCO[C@H]1OC(C(=O)N2CCOCC2)=C[C@@H](c2cn(C(C)=O)c3ccccc23)[C@@H]1CCCO	DENV2 CPE 27!
CNC[C@H]1Oc2ccc(NC(=O)Nc3ccc(OC)cc3)cc2C(=O)N([C@H](C)CO)C[C@H]1C	none (no result: CaV13 FRET inh, DENV2 CPE)
COc1ccccc1NC(=O)N1CCCCN2[C@H](C1)[C@H](c1ccc(C#CC3CC3)cc1)[C@@H]2CO	none (no result: CaV13 FRET inh)
C[C@@H]1CN([C@H](C)CO)C(=O)c2cc(NC(=O)Nc3ccccc3)ccc2O[C@@H]1CN(C)Cc1ccccc1	SIRT5 inh 18 (no result: CaV13 FRET inh)
COc1ccc2c3c([nH]c2c1)[C@@H](CO)N(C(C)=O)CC31CCN(C(=O)c2ccc3c(c2)OCO3)CC1	MLL AF4-AF9 inh 25.4 (no result: CaV13 FRET inh)
C[C@@H]1CN([C@H](C)CO)C(=O)c2cc(NS(=O)(=O)c3ccc(F)cc3)ccc2O[C@@H]1CN(C)Cc1ccc(Oc2ccccc2)cc1	none (no result: CaV13 FRET inh)
O=[N+]([O-])c1ccc(N2CCN(c3ccc(F)cc3)CC2)cc1	none
O=C(Cn1nc(-c2ccc(Cl)cc2)ccc1=O)NCC1COCCO1 (configuration not stated)	SIRT5 inh 18.2
COc1ccc(C(=O)COC(=O)C2CCC(=O)N2)cc1 (configuration not stated)	SIRT5 inh 16.7
C[C@H]1CN([C@@H](C)CO)C(=O)Cc2cc(NC(=O)CCCCCC(=O)Nc3ccccc3N)ccc2O[C@@H]1CN(C)Cc1ccc(C(F)(F)F)cc1	none (no result: CaV13 FRET inh, SIRT5 inh)
COc1cccc(C#Cc2ccc([C@H]3[C@@H](CO)N4C(=O)CN(C(=O)C5CC5)C[C@@H]34)cc2)c1	none (no result: CaV13 FRET inh)
CO[C@@H]1CC[C@H]2CCN(C)C(=O)[C@H](C)[C@H](OC)CN(C)C(=O)c3cccc(C#N)c3OC[C@@H]1O2	none (no result: CaV13 FRET inh)
C[C@@H]1CN([C@@H](C)CO)C(=O)c2cc(C#CC3CCCCC3)cnc2O[C@@H]1CN(C)C(=O)Nc1ccccc1	SIRT5 inh 16.4 (no result: CaV13 FRET inh)
O=C(c1cccc(F)c1)N1C[C@@H]2[C@H](c3ccccc31)[C@H](CO)N2C(=O)C1CC1	DENV2 CPE 31.6 (no result: CaV13 FRET inh)
CC1(C)CC[C@]2(C(=O)O[C@@H]3O[C@H](CO)[C@@H](O)[C@H](O)[C@H]3O)CC[C@]3(C)C(=CCC4[C@@]5(C)CC[C@H](O[C@@H]6O[C@H](C(=O)O)[C@@H](O[C@H]7OC[C@@H](O)[C@@H](O)[C@@H]7O)[C@H](O)[C@H]6O)C(C)(C)C5CC[C@]43C)[C@@H]2C1 (some centres not stated)	DENV2 CPE 80.9 (no result: SIRT5 inh)
CO[C@H]1CN(C)C(=O)c2cc(NC(=O)NC3CCCCC3)ccc2OC[C@H](C)NC[C@@H]1C	none (no result: CaV13 FRET inh)
C[C@H]1CCCCO[C@@H](CN(C)Cc2ccc(C(F)(F)F)cc2)[C@@H](C)CN([C@@H](C)CO)C(=O)c2cc(N(C)C)ccc2O1	MLL AF4-AF9 inh 37.2 (no result: CaV13 FRET inh)
CCn1c(=O)c(C(=O)CN2CCN(S(=O)(=O)c3ccc(C)cc3C)CC2)c(N)n(Cc2ccccc2)c1=O	SIRT5 inh 23 (no result: DENV2 CPE)
C[C@@H]1CCCCO[C@H](CN(C)C(=O)Nc2ccc(F)cc2)[C@H](C)CN([C@@H](C)CO)C(=O)c2cc(NC(=O)c3ccncc3)ccc2O1	none (no result: CaV13 FRET inh)
Cc1[nH]c2ccccc2c1/C=N/Nc1ccccc1[N+](=O)[O-]	MLL AF4-AF9 inh 50
C/C=C/c1ccc([C@H]2[C@@H](CO)N(CC3CCCC3)C23CN(C(=O)COC)C3)cc1	none (no result: CaV13 FRET inh)
O=C(c1cccc(F)c1)N1C[C@@H]2[C@H](c3ccccc31)[C@@H](CO)N2C(=O)C1CCCC1	none (no result: CaV13 FRET inh)
N#C[C@H]1[C@@H](c2ccccc2)[C@@H](CO)N1S(=O)(=O)Cc1ccccc1	DENV2 CPE 65.1 (no result: CaV13 FRET inh)
Cc1ccc(S(=O)(=O)NCC[C@@H]2CC[C@H](NC(=O)CCN3CCCCC3)[C@@H](CO)O2)cc1	SIRT5 inh 17 (no result: CaV13 FRET inh)
CCC(=O)N1C[C@H](C)[C@@H](OC)CN(C)C(=O)c2ccc(NC(=O)NC(C)C)cc2OC[C@@H]1C	none (no result: CaV13 FRET inh)
CCOc1[nH]n(-c2ccccc2)c(=O)c1C=Nc1ccc(C)cc1	SIRT5 inh 18
S=C(NCc1ccccc1)NC1CCCc2ccccc21 (configuration not stated)	SIRT5 inh 112.0
CCN(CC)CCCNC(=O)c1cc(Cl)c(NC(=O)C2=C(C)OCCS2)cc1OC	none
CC(OC(=O)c1ccc2c(=O)n3c(nc2c1)CCC3)C(=O)NC1CCCCC1C (configuration not stated)	DENV2 CPE 33
CCN1C(=O)[C@H]2[C@@H](c3ccc(-c4cccc(Cl)c4)c(OC)c3)N[C@@](CC(C)C)(C(=O)OC)[C@H]2C1=O	SIRT5 inh 25
CS(=O)(=O)N(CCc1ccccc1)CC(=O)NCc1ccncc1	none (no result: CaV13 FRET inh, SIRT5 inh, MLL AF4-AF9 inh, DENV2 CPE)
Cc1noc(C)c1NC(=O)Nc1ccc2c(c1)C(=O)N([C@@H](C)CO)C[C@H](C)[C@@H](CN(C)Cc1ccccc1)O2	DENV2 CPE 29 (no result: CaV13 FRET inh)
Cc1noc(C)c1NC(=O)Nc1ccc2c(c1)CC(=O)N([C@@H](C)CO)C[C@H](C)[C@H](CN(C)Cc1ccc(C(=O)Nc3ccccc3N)cc1)O2	none (no result: CaV13 FRET inh, SIRT5 inh)
O=S(=O)(N[C@@H]1CC[C@H](CCn2cc(Cc3ccccc3)nn2)O[C@@H]1CO)c1ccccc1F	none (no result: CaV13 FRET inh)
Cc1onc(-c2ccccc2)c1C(=O)c1c[nH]c(C(=O)NCc2ccccn2)c1	SIRT5 inh 19
CSc1nnc(Cc2cc(=O)[nH]c(=O)[nH]2)n1-c1cc(C)ccc1C	none (no result: SIRT5 inh, MLL AF4-AF9 inh, DENV2 CPE, S100A4 inh HTS)
COCC(=O)Nc1ccc2c(c1)C(=O)N(C)[C@H]1CC[C@H](CC(=O)Nc3ccc(F)cc3)O[C@@H]1CO2	none (no result: CaV13 FRET inh)
CC(=O)c1cccc(S(=O)(=O)NCC(C)(C)N2CCOCC2)c1	SIRT5 inh 16
CC(C)CCOc1ccc(C(=O)N2CCCC2C(=O)O)cc1 (configuration not stated)	SIRT5 inh 17
CC(C)c1ccc(NC(=O)Nc2nc(C(N)CCc3ccccc3)cs2)cc1 (configuration not stated)	DENV2 CPE 37
CCC(=O)Nc1ccc2c(c1)OC[C@H](C)N(C(=O)c1ccccc1F)C[C@H](C)[C@@H](OC)CN(C)C2=O	DENV2 CPE 22 (no result: CaV13 FRET inh)
COc1ccc(NC(=O)Nc2ccc3c(c2)C(=O)N([C@@H](C)CO)C[C@@H](C)[C@H](CN(C)Cc2ccncc2)O3)cc1	none (no result: CaV13 FRET inh)
